Experimental data collected from several papers.
Lines come from different studies, so protocols differ.
Target: Aurora kinase B (AURKB, Homo sapiens, UniProt Q96GD4)
Effect on: enzyme activity

SMILES	action	technique	tested at	remaining activity [%]
CCCOc1ccc(OC)c(F)c1C(=O)c1ccc(C(=O)N[C@@H]2CNC[C@H]2NC(=O)c2ccc3[nH]ncc3c2)cc1	inhibitor		10 µM	10
Cc1ccc(Nc2nccc(N(C)c3ccc4c(C)n(C)nc4c3)n2)cc1S(N)(=O)=O	inhibitor		0.5 µM	64.6
Oc1cccc(-c2nc(N3CCOCC3)c3oc4ncccc4c3n2)c1	inhibitor		10 µM	95
CC(C)(C)C(=O)c1sc(NC2CCCCC2)nc1N	inhibitor		10 µM	107
Cn1c(=O)n(-c2ccc(C(C)(C)C#N)cc2)c2c3cc(-c4cnc5ccccc5c4)ccc3ncc21	inhibitor		10 µM	101
O=C(NCCCNc1nc(Nc2cccc(CN3CCOCC3)c2)ncc1C1CC1)C1CCC1	inhibitor	radiometric	1 µM	5
O=C1NC(=O)c2cc(Nc3ccc(F)cc3)c(Nc3ccc(F)cc3)cc21	inhibitor		0.5 µM	99.7
Cc1cnc(NC2CCOCC2)nc1-n1cnc(C(=O)NC(CN)c2cc(F)cc(Cl)c2)c1 (stereo not shown)	inhibitor	radiometric	1 µM	84
Cc1nn(CC(F)(F)F)cc1Nc1nccc(NCCCNC(=O)C2CCC2)n1	inhibitor	radiometric	1 µM	90
Cc1ccc(C(=O)Nc2ccc(CN3CCN(C)CC3)c(C(F)(F)F)c2)cc1C#Cc1cnc2cccnn12	inhibitor		23.5 nM	84
O=C(NCCCNc1nc(Nc2cccc(NC(=O)N3CCCC3)c2)ncc1I)c1cccs1	inhibitor	radiometric	1 µM	3
CC(C)(C)c1nc2c(s1)c1nc(N)ncc1c1ccc(NS(=O)(=O)c3c(F)cccc3F)c(F)c12	inhibitor	radiometric	1 µM	90
Cc1nn(CC(F)(F)F)cc1Nc1nccc(NCCc2cnc[nH]2)n1	inhibitor	radiometric	1 µM	71
COc1cc(Nc2cnc(C#N)c(O[C@H](C)CN(C)C)n2)ncc1-c1cnn(C)c1	inhibitor	radiometric	1 µM	42
COc1cc2c(N3CCN(C(=O)Nc4ccc(OC(C)C)cc4)CC3)ncnc2cc1OCCCN1CCCCC1			0.5 µM	89.6
NS(=O)(=O)c1ccc(CNc2ccnc(Nc3cccc(NC(=O)N4CCCC4)c3)n2)cc1	inhibitor	radiometric	1 µM	53
Cc1sc(C(=O)NC2COC2)cc1-n1cc(NC(=O)Nc2c(F)cccc2Cl)cn1	inhibitor		10 µM	96.4
Cc1nn(CC(F)(F)F)cc1Nc1nccc(NCc2ccc(S(N)(=O)=O)cc2)n1	inhibitor	radiometric	1 µM	82
Nc1ncnc2occ(-c3ccc(NC(=O)Nc4cc(C(F)(F)F)ccc4F)cc3)c12	inhibitor		20 µM	0.1
